Reference: ChEMBL document CHEMBL5303300, “EUbOPEN Chemogenomics Library - Multiplex” (2023)
Several values for one entry are separate records, joined by “and”; a condition that tells them apart may be missing. Equal entries are not always repeated.

System: Fibroblast
Experiment: Multiplex assay against human fibroblast
Type: toxicity, cell-based
Conditions: number of replicates 2
Summary of the method: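 Cells stained live at seeding with Hoechst33342, BioTracker Green Microtubule Cytoskeleton Dye, MitoTracker Red and Annexin V Alexa Fluor 680 were imaged on a CQ1 microscope at 37°C and 5% CO2 after compound addition. Their classification by CellPathfinder machine-learning gating ran from Hoechst high-intensity objects versus normal cells, to healthy, pyknosed or fragmented nuclei among normal cells, to mitotic or apoptotic among pyknosed cells. Tubulin, mitochondrial-mass and membrane-permeability phenotypes are per cents of healthy-nucleus cells.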

[1] = 12 h, 1 µM, compound concentration 1 uM
[2] = 12 h, 10 µM, compound concentration 10 uM
[3] = 24 h, 1 µM, compound concentration 1 uM
[4] = 24 h, 10 µM, compound concentration 10 uM
[5] = 48 h, 1 µM, compound concentration 1 uM
[6] = 48 h, 10 µM, compound concentration 10 uM

CC(C)N1CCN(Cc2cnc(-c3cc(-c4cccc5[nH]ccc45)cc4[nH]ncc34)o2)CC1 [NEMIRALISIB]
Population Apoptotic (%) [1]: 48% and 43%
Population Fragmented Nuclei (%) [1]: 10%
Population Healthy Nuclei (%) [1]: 72% and 64%
Population Hoechst High Intensity Objects (%) [1]: 0%
Population Membrane Permeable-Phenotype (%) [1]: 6% and 3%
Population Mitochondria Different-Phenotype (%) [1]: 2% and 0%
Population Mitotic Cells (%) [1]: 51% and 56%
Population Normal (%) [1]: 100% and 99%
Population Pyknosed Nuclei (%) [1]: 16% and 24%
Population Tubulin-Different-Phenotype (%) [1]: 19% and 9%
Total Cell Count [1]: 206 and 286
Population Apoptotic (%) [2]: 32% and 38%
Population Fragmented Nuclei (%) [2]: 7% and 15%
Population Healthy Nuclei (%) [2]: 63% and 69%
Population Hoechst High Intensity Objects (%) [2]: 0% and 2%
Population Membrane Permeable-Phenotype (%) [2]: 7%
Population Mitochondria Different-Phenotype (%) [2]: 6% and 12%
Population Mitotic Cells (%) [2]: 67% and 61%
Population Normal (%) [2]: 100% and 97%
Population Pyknosed Nuclei (%) [2]: 28% and 15%
Population Tubulin-Different-Phenotype (%) [2]: 58% and 61%
Total Cell Count [2]: 207 and 263
Population Apoptotic (%) [3]: 50% and 62%
Population Fragmented Nuclei (%) [3]: 8% and 10%
Population Healthy Nuclei (%) [3]: 70%
Population Hoechst High Intensity Objects (%) [3]: 0%
Population Membrane Permeable-Phenotype (%) [3]: 7%
Population Mitochondria Different-Phenotype (%) [3]: 2% and 1%
Population Mitotic Cells (%) [3]: 50% and 37%
Population Normal (%) [3]: 100%
Population Pyknosed Nuclei (%) [3]: 20% and 19%
Population Tubulin-Different-Phenotype (%) [3]: 25% and 11%
Total Cell Count [3]: 201 and 273
Population Apoptotic (%) [4]: 52% and 71%
Population Fragmented Nuclei (%) [4]: 5% and 15%
Population Healthy Nuclei (%) [4]: 72% and 68%
Population Hoechst High Intensity Objects (%) [4]: 3% and 5%
Population Membrane Permeable-Phenotype (%) [4]: 7% and 3%
Population Mitochondria Different-Phenotype (%) [4]: 17% and 22%
Population Mitotic Cells (%) [4]: 47% and 28%
Population Normal (%) [4]: 96% and 95%
Population Pyknosed Nuclei (%) [4]: 22% and 15%
Population Tubulin-Different-Phenotype (%) [4]: 64% and 58%
Total Cell Count [4]: 175 and 240
Population Apoptotic (%) [5]: 54% and 64%
Population Fragmented Nuclei (%) [5]: 11% and 12%
Population Healthy Nuclei (%) [5]: 73% and 67%
Population Hoechst High Intensity Objects (%) [5]: 0%
Population Membrane Permeable-Phenotype (%) [5]: 9% and 3%
Population Mitochondria Different-Phenotype (%) [5]: 3% and 0%
Population Mitotic Cells (%) [5]: 45% and 35%
Population Normal (%) [5]: 100%
Population Pyknosed Nuclei (%) [5]: 15% and 19%
Population Tubulin-Different-Phenotype (%) [5]: 15% and 7%
Total Cell Count [5]: 214 and 290
Population Apoptotic (%) [6]: 84% and 61%
Population Fragmented Nuclei (%) [6]: 10% and 15%
Population Healthy Nuclei (%) [6]: 69% and 68%
Population Hoechst High Intensity Objects (%) [6]: 7% and 5%
Population Membrane Permeable-Phenotype (%) [6]: 6% and 4%
Population Mitochondria Different-Phenotype (%) [6]: 11% and 14%
Population Mitotic Cells (%) [6]: 15% and 38%
Population Normal (%) [6]: 92% and 94%
Population Pyknosed Nuclei (%) [6]: 19% and 16%
Population Tubulin-Different-Phenotype (%) [6]: 34% and 40%
Total Cell Count [6]: 178 and 231

CC(=O)O[C@H]1C(=O)[C@@]2(C)[C@H]([C@H](OC(=O)c3ccccc3)[C@]3(O)C[C@H](OC(=O)[C@H](O)[C@@H](NC(=O)c4ccccc4)c4ccccc4)C(C)=C1C3(C)C)[C@]1(OC(C)=O)CO[C@@H]1C[C@@H]2O [PACLITAXEL]
Population Apoptotic (%) [2]: 50% and 51% and 43% and 57%
Population Fragmented Nuclei (%) [2]: 18% and 14% and 8% and 16%
Population Healthy Nuclei (%) [2]: 60% and 57% and 66%
Population Hoechst High Intensity Objects (%) [2]: 0%
Population Membrane Permeable-Phenotype (%) [2]: 2% and 1%
Population Mitochondria Different-Phenotype (%) [2]: 4% and 1% and 2% and 7%
Population Mitotic Cells (%) [2]: 50% and 48% and 56% and 42%
Population Normal (%) [2]: 100% and 99%
Population Pyknosed Nuclei (%) [2]: 21% and 28% and 24% and 17%
Population Tubulin-Different-Phenotype (%) [2]: 14% and 15% and 13%
Population Apoptotic (%) [4]: 68% and 71% and 75% and 53%
Population Fragmented Nuclei (%) [4]: 14% and 11% and 18%
Population Healthy Nuclei (%) [4]: 61% and 56% and 63%
Population Hoechst High Intensity Objects (%) [4]: 0%
Population Membrane Permeable-Phenotype (%) [4]: 0% and 2% and 1%
Population Mitochondria Different-Phenotype (%) [4]: 4% and 10% and 7% and 8%
Population Mitotic Cells (%) [4]: 31% and 28% and 24% and 46%
Population Normal (%) [4]: 100% and 99%
Population Pyknosed Nuclei (%) [4]: 23% and 28% and 25% and 19%
Population Apoptotic (%) [6]: 92% and 82% and 86% and 71%
Population Fragmented Nuclei (%) [6]: 23% and 16% and 19% and 22%
Population Healthy Nuclei (%) [6]: 60% and 62% and 63%
Population Hoechst High Intensity Objects (%) [6]: 0%
Population Membrane Permeable-Phenotype (%) [6]: 1% and 7% and 3%
Population Mitochondria Different-Phenotype (%) [6]: 6% and 9% and 7%
Population Normal (%) [6]: 100% and 99%
Population Pyknosed Nuclei (%) [6]: 15% and 20% and 16%
Population Tubulin-Different-Phenotype (%) [6]: 14% and 19% and 11% and 10%
